From ChEMBL document CHEMBL1141199, “N-benzylisatin sulfonamide analogues as potent caspase-3 inhibitors: synthesis, in vitro activity, and molecular modeling studies” (J Med Chem, 2005) come the findings set out here.

Broadly, the IC50 is the midpoint of a concentration-inhibition curve.

One assay concerns the target T1, Caspase-1 (Homo sapiens, UniProt P29466).
T1 sequence (P29466 whole entry): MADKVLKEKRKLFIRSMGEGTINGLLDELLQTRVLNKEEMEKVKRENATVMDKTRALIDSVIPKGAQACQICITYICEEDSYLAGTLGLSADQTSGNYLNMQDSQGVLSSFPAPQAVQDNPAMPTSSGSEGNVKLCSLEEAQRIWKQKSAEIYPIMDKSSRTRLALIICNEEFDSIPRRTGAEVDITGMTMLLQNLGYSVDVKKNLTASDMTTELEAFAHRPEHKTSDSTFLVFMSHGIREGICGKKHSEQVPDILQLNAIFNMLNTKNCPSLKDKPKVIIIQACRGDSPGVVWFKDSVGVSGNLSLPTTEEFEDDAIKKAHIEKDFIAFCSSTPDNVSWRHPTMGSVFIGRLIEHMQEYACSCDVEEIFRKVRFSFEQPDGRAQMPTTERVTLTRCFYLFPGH
In words: Inhibitory activity against caspase 1 using Ac-YVAD-AMC substrate. A digest of the protocol:
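Substrate solution carried an extra 10 mM 2-mercaptoethanol. Inhibitors in DMSO were preincubated 30 min on ice, then run 1–2 h at 37 °C. AMC was read at ex 355/em 460 nm. Duplicates; IC50 is the mean of three experiments.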

A further assay concerns the target Caspase-8 (Homo sapiens, UniProt Q14790). In words: Inhibitory activity against caspase 8 using Ac-IETD-AMC substrate. A digest of the protocol: (§1)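 Substrates at 10 µM: Ac-DEVD-AMC (caspase-3), Ac-VEID-AMC (caspase-6), Ac-IETD-AMC (caspase-8). Serially diluted inhibitors were preincubated 30 min on ice, then run 1–2 h at 37 °C in 5% final DMSO. AMC fluorescence ex 355/em 460 nm. Duplicates; IC50 averaged over three experiments.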

A further assay has as its target T2, Caspase-6 (Homo sapiens, UniProt P55212).
T2 sequence (P55212 whole entry): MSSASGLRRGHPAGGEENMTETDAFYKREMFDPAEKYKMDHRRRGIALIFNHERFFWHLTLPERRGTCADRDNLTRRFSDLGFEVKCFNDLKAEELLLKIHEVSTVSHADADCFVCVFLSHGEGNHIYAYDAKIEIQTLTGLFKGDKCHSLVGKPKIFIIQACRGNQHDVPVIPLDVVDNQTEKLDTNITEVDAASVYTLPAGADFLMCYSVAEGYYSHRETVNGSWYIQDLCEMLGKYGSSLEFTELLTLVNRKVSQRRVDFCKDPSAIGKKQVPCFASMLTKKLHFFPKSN
In words: Inhibitory activity against caspase 6 using Ac-VEID-AMC substrate. A digest of the protocol: as §1

The target in the next assay is T3, Caspase-7 (Homo sapiens, UniProt P55210).
T3 sequence (P55210 whole entry): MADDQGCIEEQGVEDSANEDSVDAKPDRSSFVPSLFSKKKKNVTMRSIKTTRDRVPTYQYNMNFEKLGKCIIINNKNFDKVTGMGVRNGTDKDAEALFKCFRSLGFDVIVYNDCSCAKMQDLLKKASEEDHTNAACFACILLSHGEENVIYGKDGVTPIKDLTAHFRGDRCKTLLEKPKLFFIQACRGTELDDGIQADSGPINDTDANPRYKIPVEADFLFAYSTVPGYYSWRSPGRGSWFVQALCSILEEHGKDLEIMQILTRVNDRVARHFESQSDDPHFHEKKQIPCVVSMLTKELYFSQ
In words: Inhibitory activity against caspase 7 using Ac-DEVD-AMC substrate. The procedure, abridged: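 Substrate solution held a further 10 mM 2-mercaptoethanol for full activation. Enzyme was used at a linear-range level. DMSO inhibitor dilutions (5% final) were preincubated 30 min on ice, then run 1–2 h at 37 °C. AMC read at 355/460 nm. Duplicates; IC50 is the mean of three runs.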

The target of a further assay is T4, Caspase-3 (Homo sapiens, UniProt P42574).
T4 sequence (P42574 whole entry): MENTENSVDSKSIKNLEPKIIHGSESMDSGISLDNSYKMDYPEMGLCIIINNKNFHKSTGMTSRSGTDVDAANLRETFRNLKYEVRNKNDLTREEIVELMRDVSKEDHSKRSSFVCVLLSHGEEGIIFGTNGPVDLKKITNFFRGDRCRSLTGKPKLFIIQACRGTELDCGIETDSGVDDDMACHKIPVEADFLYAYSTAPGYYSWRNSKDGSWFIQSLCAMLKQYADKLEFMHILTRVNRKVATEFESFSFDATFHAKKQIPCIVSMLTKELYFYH
In words: Inhibitory activity against caspase 3 using Ac-DEVD-AMC substrate. A digest of the protocol: as §1

Caspase-8, sequence (Q14790 217-374 limits assumed): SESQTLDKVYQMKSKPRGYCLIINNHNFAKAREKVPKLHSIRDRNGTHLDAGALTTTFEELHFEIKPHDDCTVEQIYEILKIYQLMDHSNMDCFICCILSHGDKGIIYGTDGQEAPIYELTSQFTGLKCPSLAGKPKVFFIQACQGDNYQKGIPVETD
Caspase-8, sequence (Q14790 385-479 limits assumed): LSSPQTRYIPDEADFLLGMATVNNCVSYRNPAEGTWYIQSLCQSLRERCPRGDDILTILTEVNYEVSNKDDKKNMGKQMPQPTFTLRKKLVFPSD

In the case of `O=C1C(=O)N(Cc2cccc(F)n2)c2ccc(S(=O)(=O)N3CCC[C@H]3COc3ccccc3)cc21`, the IC50 was above 50 µM against Caspase-1, above 50 µM on Caspase-8 and above 5 µM on Caspase-6.

With `O=C1Nc2ccc(S(=O)(=O)N3CCC[C@H]3COc3cccnc3)cc2C1=O`, the IC50 at Caspase-7 was 0.215 µM; on Caspase-1, above 5 µM; against Caspase-8 it was above 50 µM; against Caspase-3, 0.0583 µM; against Caspase-6 it was above 5 µM.

For `CC(=O)Oc1ccc(CN2C(=O)C(=O)c3cc(S(=O)(=O)N4CCC[C@H]4COc4ccccc4)ccc32)cc1`, the IC50 is 0.0348 µM against Caspase-7; above 50 µM against Caspase-1; above 50 µM against Caspase-8; 0.012 µM against Caspase-3; above 5 µM on Caspase-6.

As for `O=C1C(=O)N(Cc2ccc(F)cc2)c2ccc(S(=O)(=O)N3CC[C@H]3COc3ccccc3)cc21`, the half-inhibitory concentration (IC50) against Caspase-1 was above 10 µM; on Caspase-8, above 50 µM; against Caspase-6, above 5 µM.

On to `CSc1ccc(CN2C(=O)C(=O)c3cc(S(=O)(=O)N4CCC[C@H]4COc4cccnc4)ccc32)cc1`, for which the IC50 on Caspase-7 is 0.0233 µM; on Caspase-1, above 50 µM; against Caspase-8 it was above 50 µM; against Caspase-3, 0.0044 µM; on Caspase-6, above 5 µM.

Turning to `O=C1Nc2ccc(S(=O)(=O)N3CC[C@H]3COc3ccccc3)cc2C1=O`, the IC50 was above 10 µM at Caspase-1, above 50 µM on Caspase-8 and above 5 µM against Caspase-6.

On to `COc1ccc(CN2C(=O)C(=O)c3cc(S(=O)(=O)N4CCC[C@H]4COc4cccnc4)ccc32)cc1`, for which the IC50 against Caspase-7 was 0.0151 µM; against Caspase-1, above 10 µM; on Caspase-8 it was above 50 µM; at Caspase-3, 0.0039 µM; on Caspase-6 it was above 5 µM.

For the compound `O=C1Nc2ccc(S(=O)(=O)N3CCC[C@H]3COc3ccccc3)cc2C1=O`, the IC50 at Caspase-1 is above 10 µM; against Caspase-8 it was above 50 µM; on Caspase-6, above 5 µM.

For `CSc1ccc(CN2C(=O)C(=O)c3cc(S(=O)(=O)N4CC[C@H]4COc4ccccc4)ccc32)cc1`, the figures for the IC50 on Caspase-1, against Caspase-8 and against Caspase-6 were above 50 µM, above 50 µM and above 5 µM, respectively.

On to `O=C1C(=O)N(Cc2ccccc2)c2ccc(S(=O)(=O)N3CC[C@H]3COc3ccccc3)cc21`, for which the IC50 was above 10 µM against Caspase-1, above 50 µM on Caspase-8 and above 5 µM against Caspase-6.

Regarding `O=C1C(=O)N(Cc2ccc(F)nc2)c2ccc(S(=O)(=O)N3CCC[C@H]3COc3ccccc3)cc21`, the IC50 at Caspase-1 was above 50 µM; against Caspase-8 it was above 50 µM; against Caspase-6, above 5 µM.

Consider `O=C1C(=O)N(Cc2ccnc(F)c2)c2ccc(S(=O)(=O)N3CCC[C@H]3COc3ccccc3)cc21`, for which the IC50 against Caspase-1 was above 50 µM; at Caspase-8, above 50 µM; against Caspase-6, above 5 µM.

Consider `CN1C(=O)C(=O)c2cc(S(=O)(=O)N3CC[C@H]3COc3ccccc3)ccc21`, for which the IC50 against Caspase-1 is above 10 µM; against Caspase-8, above 50 µM; on Caspase-6 it was above 5 µM.

As for `O=C1C(=O)N(Cc2ccc(F)cc2)c2ccc(S(=O)(=O)N3CCC[C@H]3COc3ccccc3)cc21`, the IC50 against Caspase-7 is 0.023 µM; at Caspase-1 it was above 50 µM; against Caspase-8, above 50 µM; at Caspase-3, 0.0121 µM; against Caspase-6, above 5 µM.

On to `CN1C(=O)C(=O)c2cc(S(=O)(=O)N3CCC[C@H]3COc3ccccc3)ccc21`, for which the IC50 was 0.31 µM against Caspase-7; above 20 µM on Caspase-1; above 50 µM on Caspase-8; 0.119 µM against Caspase-3; above 5 µM at Caspase-6.

Consider `O=C1C(=O)N(Cc2ccnc(F)c2)c2ccc(S(=O)(=O)N3CC[C@H]3COc3ccccc3)cc21`, for which the half-inhibitory concentration (IC50) was above 50 µM at Caspase-1, above 50 µM against Caspase-8 and above 5 µM against Caspase-6.

As to `COc1ccc(CN2C(=O)C(=O)c3cc(S(=O)(=O)N4CC[C@H]4COc4ccccc4)ccc32)cc1`, the IC50 was above 50 µM against Caspase-1, above 50 µM against Caspase-8 and above 5 µM against Caspase-6.

On to `CSc1ccc(CN2C(=O)C(=O)c3cc(S(=O)(=O)N4CCC[C@H]4COc4ccccc4)ccc32)cc1`, for which the IC50 against Caspase-7 is 0.041 µM; against Caspase-1, above 50 µM; on Caspase-8 it was above 50 µM; on Caspase-3, 0.0124 µM; at Caspase-6 it was above 5 µM.

`O=C1C(=O)N(Cc2ccc(F)cc2)c2ccc(S(=O)(=O)N3CCC[C@H]3COc3cccnc3)cc21`: the IC50 against Caspase-7 is 0.0151 µM; on Caspase-1 it was above 10 µM; against Caspase-8, above 50 µM; against Caspase-3 it was 0.0084 µM; at Caspase-6 it was above 5 µM.

Consider `O=C1C(=O)N(Cc2cccc(F)n2)c2ccc(S(=O)(=O)N3CC[C@H]3COc3ccccc3)cc21`, for which the IC50 is above 10 µM against Caspase-1, above 50 µM against Caspase-8 and above 5 µM against Caspase-6.

Turning to `O=C1C(=O)N(Cc2ccccc2)c2ccc(S(=O)(=O)N3CCC[C@H]3COc3ccccc3)cc21`, the IC50 against Caspase-1 was above 10 µM; against Caspase-8, above 50 µM; against Caspase-6, above 5 µM.

As to `O=C1C(=O)N(Cc2ccccc2F)c2ccc(S(=O)(=O)N3CC[C@H]3COc3ccccc3)cc21`, the IC50 was above 10 µM against Caspase-1, above 50 µM on Caspase-8 and above 5 µM at Caspase-6.

As for `CN1C(=O)C(=O)c2cc(S(=O)(=O)N3CCC[C@H]3COc3cccnc3)ccc21`, the IC50 at Caspase-7 is 0.0949 µM; against Caspase-1, above 10 µM; on Caspase-8 it was above 50 µM; on Caspase-3 it was 0.0233 µM; against Caspase-6, above 5 µM.

As for `O=C1Nc2ccc(S(=O)(=O)N3CCC[C@H]3COc3ccncc3)cc2C1=O`, the IC50 against Caspase-7 is 0.142 µM; on Caspase-1 it was above 5 µM; at Caspase-8, above 50 µM; at Caspase-3 it was 0.0204 µM; at Caspase-6 it was above 5 µM.

Regarding `O=C1C(=O)N(Cc2ccc(O)cc2)c2ccc(S(=O)(=O)N3CCC[C@H]3COc3ccccc3)cc21`, the IC50 was above 5 µM against Caspase-1, above 50 µM at Caspase-8 and above 5 µM at Caspase-6.

In the case of `O=C1C(=O)N(Cc2ccc(F)nc2)c2ccc(S(=O)(=O)N3CC[C@H]3COc3ccccc3)cc21`, the IC50 is above 50 µM against Caspase-1, above 50 µM against Caspase-8 and above 5 µM against Caspase-6.

In the case of `O=C1C(=O)N(Cc2ccccc2)c2ccc(S(=O)(=O)N3CCC[C@H]3COc3cccnc3)cc21`, the IC50 on Caspase-7 is 0.0141 µM; on Caspase-1, above 10 µM; at Caspase-8, above 50 µM; against Caspase-3 it was 0.0052 µM; against Caspase-6 it was above 5 µM.

In the case of `COc1ccc(CN2C(=O)C(=O)c3cc(S(=O)(=O)N4CCC[C@H]4COc4ccccc4)ccc32)cc1`, the IC50 against Caspase-7 is 0.0218 µM; at Caspase-1, above 10 µM; against Caspase-8, above 50 µM; on Caspase-3, 0.0145 µM; against Caspase-6, above 5 µM.
